Assay results as given in ChEMBL document CHEMBL3745705, “Discovery of Oral VEGFR-2 Inhibitors with Prolonged Ocular Retention That Are Efficacious in Models of Wet Age-Related Macular Degeneration” (J Med Chem, 2015).
≈ marks a conversion by molar mass, not a printed value. Blank lines part the entries; values can stand above or below the compound they belong to.

Legend:
Mus musculus [1] = species on record: Mus musculus; assay: animal or person; conditions: C57BL/6, po, read-out: INH
Mus musculus [2] = assay: Antiangiogenic activity in po dosed C57BL/6 mouse laser-induced choroidal neovascularization assessed as inhibition of neovascular lesion formation administered qd for 6 days measured on day 7 by microscopic analysis; format: functional; conditions: C57BL/6, po
Rattus norvegicus [3] = assay: Antiangiogenic activity in po dosed Brown Norway rat laser-induced choroidal neovascularization model assessed as inhibition of neovascular lesion formation administered qd for 14 days by microscopic analysis; format: functional; conditions: 336 h
How it was run: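 Male Brown Norway rats, about 12 weeks old, dosed by oral gavage starting about 1 h before laser. Lesions were made under ketamine/xylazine i.p. (40–80 / 5–10 mg/kg) with 532 nm laser pulses (30 ms, 190 mW, 200 µm spot), about 4 lesions per eye and 10 rats per group. Vessels were labelled with i.v. 2,000 kD FITC dextran, eyes fixed in 4% paraformaldehyde, and CNV area measured blinded.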

Plasma [4] = assay: Dose normalized AUC (0 to 24 hrs) in Brown Norway rat plasma at 6 mg/kg, po; format: ADME, organism-based; conditions: in vivo
[5] = Dose normalized AUC (0 to 24 hrs) in Brown Norway rat retina at 6 mg/kg, po; format: ADME, organism-based; conditions: in vivo
[6] = Dose normalized AUC (0 to 24 hrs) in Brown Norway rat posteior eye cup at 6 mg/kg, po; format: ADME, organism-based; conditions: in vivo
Plasma [7] = assay: Dose normalized Cmax in Brown Norway rat plasma at 6 mg/kg, po; format: ADME, organism-based; conditions: in vivo
[8] = Dose normalized Cmax in Brown Norway rat retina at 6 mg/kg, po; format: ADME, organism-based; conditions: in vivo
[9] = Dose normalized Cmax in Brown Norway rat posteior eye cup at 6 mg/kg, po; format: ADME, organism-based; conditions: in vivo
Plasma [10] = assay: Dose normalized plasma concentration in Brown Norway rat plasma at 6 mg/kg, po measured at 24 hrs by LC-MS/MS analysis; format: ADME, organism-based; conditions: in vivo
[11] = Dose normalized drug uptake in Brown Norway rat retina at 6 mg/kg, po by LC-MS/MS analysis; format: ADME, organism-based; conditions: in vivo
Rattus norvegicus [12] = assay: AUC (0 to 8 hrs) in Brown Norway rat at 3 mg/kg, po by LC-MS/MS analysis; format: ADME, organism-based; parameters: dose 3 mg/kg, time < 8 hr, route oral; conditions: in vivo
[13] = Volume of distribution at steady state in Brown Norway rat at 3 mg/kg, po or 1 mg/kg, iv by LC-MS/MS analysis; format: ADME, organism-based; conditions: in vivo, read-out: Vdss
[14] = Half life in Brown Norway rat at 3 mg/kg, po or 1 mg/kg, iv by LC-MS/MS analysis; format: ADME, organism-based; conditions: in vivo
[15] = Cmax in Brown Norway rat at 3 mg/kg, po or 1 mg/kg, iv by LC-MS/MS analysis; format: ADME, organism-based; conditions: in vivo
Rattus norvegicus [16] = assay: Oral bioavailability in Brown Norway rat at 3 mg/kg by LC-MS/MS analysis; format: ADME, organism-based; conditions: in vivo
[17] = Dose normalized drug uptake in Brown Norway rat posteior eye cup at 6 mg/kg, po; format: ADME, organism-based; conditions: in vivo
[18] = molecular target: Mast/stem cell growth factor receptor Kit (Homo sapiens, UniProt P10721); assay: Inhibition of c-Kit (unknown origin)
Chain of Mast/stem cell growth factor receptor Kit (P10721 whole entry): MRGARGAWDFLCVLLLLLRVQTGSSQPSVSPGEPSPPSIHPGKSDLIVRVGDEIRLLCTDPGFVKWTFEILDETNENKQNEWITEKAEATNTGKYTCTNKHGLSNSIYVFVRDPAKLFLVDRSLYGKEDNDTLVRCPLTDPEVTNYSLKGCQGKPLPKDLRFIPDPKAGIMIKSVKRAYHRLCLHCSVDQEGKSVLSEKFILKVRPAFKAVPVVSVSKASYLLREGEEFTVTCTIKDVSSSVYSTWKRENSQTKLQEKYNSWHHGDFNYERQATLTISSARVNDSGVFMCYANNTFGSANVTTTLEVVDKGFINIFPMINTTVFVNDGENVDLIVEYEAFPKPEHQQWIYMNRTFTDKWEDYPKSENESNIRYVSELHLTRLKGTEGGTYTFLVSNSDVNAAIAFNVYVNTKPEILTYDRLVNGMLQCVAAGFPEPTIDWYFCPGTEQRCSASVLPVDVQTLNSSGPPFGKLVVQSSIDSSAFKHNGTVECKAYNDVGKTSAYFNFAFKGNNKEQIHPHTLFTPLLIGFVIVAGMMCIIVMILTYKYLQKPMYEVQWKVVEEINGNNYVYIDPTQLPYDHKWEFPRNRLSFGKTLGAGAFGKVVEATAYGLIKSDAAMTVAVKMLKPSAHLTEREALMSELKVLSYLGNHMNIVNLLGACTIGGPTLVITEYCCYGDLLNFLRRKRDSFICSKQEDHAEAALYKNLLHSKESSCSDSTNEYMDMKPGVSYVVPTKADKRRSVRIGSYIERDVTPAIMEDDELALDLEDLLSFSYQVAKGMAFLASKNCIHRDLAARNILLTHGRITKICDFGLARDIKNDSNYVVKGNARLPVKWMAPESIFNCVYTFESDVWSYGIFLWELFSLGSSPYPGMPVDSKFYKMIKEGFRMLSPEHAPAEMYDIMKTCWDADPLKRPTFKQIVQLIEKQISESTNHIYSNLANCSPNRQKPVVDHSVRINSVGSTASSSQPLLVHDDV
How it was run: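 Selectivity measured in a 62-kinase panel, with results reported as IC50 (µM).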

[19] = Aqueous solubility of the compound at pH 6.8; conditions: aqueous medium
Mus musculus [20] = assay: Antiangiogenic activity in mouse model of laser-induced choroidal neovascularization assessed as inhibition of neovascular lesion formation at 100 mg/kg, po bid for 7 days; format: functional; conditions: 168 h
[21] = Plasma concentration in mouse model of laser-induced choroidal neovascularization at 100 mg/kg, po bid for 7 days measured 16 hrs post last dose; format: ADME, organism-based

Structure (SMILES): C[C@H]1NCc2ncnc(Oc3ccc4c(ccn4C(=O)Nc4cccc(C(F)(F)F)c4)c3)c21
- inhibition in vivo at 10 mg/kg (Mus musculus [1]): 0%

- AUC/dose (Plasma [4]): 598 nM·h/mg/kg
- AUC/dose [5]: 3215 nM·h/mg/kg
- AUC/dose [6]: 22266 nM·h/mg/kg
- Cmax/dose (Plasma [7]): 68 nM/mg/kg
- Cmax/dose [8]: 170 nM/mg/kg
- Cmax/dose [9]: 1067 nM/mg/kg
- Cp/dose (Plasma [10]): 1.6 nM/mg/kg
- Druguptake/dose [11]: 122 nM/mg/kg
- AUC (Rattus norvegicus [12]): 2.49 µM·h
- Vd [13]: 5.6 L/kg
- half-life [14]: 2.3 h
- Cmax [15]: 0.514 µM
- F (Rattus norvegicus [16]): 81%
- Druguptake/dose [17]: 1067 nM/mg/kg
- IC50 [18]: 600 nM
Structure (SMILES): C[C@H]1Cc2c(ncnc2Oc2ccc3c(ccn3C(=O)Nc3cc(C4(C)CC4)n[nH]3)c2)CN1
- ED50 (Mus musculus [2]): 3.4 mg/kg
- ED90 (Mus musculus [2]): 19.6 mg/kg
- ED50 (Rattus norvegicus [3]): 2.9 mg/kg
- ED90 (Rattus norvegicus [3]): 14.6 mg/kg
- inhibition in vivo at 10 mg/kg (Mus musculus [1]): 67%

Structure (SMILES): C[C@@H]1Cc2c(ncnc2Oc2ccc3c(ccn3C(=O)Nc3cccc(C(F)(F)F)c3)c2)CN1
- inhibition in vivo at 10 mg/kg (Mus musculus [1]): 58%

- solubility [19]: 489 µM (≈ 203 µg/mL)
Structure (SMILES): CC1(c2cc(NC(=O)n3ccc4cc(Oc5ncnc6c5CNC6)ccc43)n[nH]2)CC1
- inhibition in vivo at 10 mg/kg (Mus musculus [1]): 43%

- solubility [19]: 190 µM (≈ 76.1 µg/mL)
Structure (SMILES): Cc1cncc(NC(=O)n2ccc3cc(Oc4ncnc5c4CCNC5)ccc32)c1

- solubility [19]: 64 µM (≈ 28.3 µg/mL)
Structure (SMILES): CNCc1cc(Oc2ccc3c(ccn3C(=O)Nc3cccc(C(F)(F)F)c3)c2)ncn1
- inhibition in vivo at 10 mg/kg (Mus musculus [1]): 67%

- solubility [19]: 682 µM (≈ 294 µg/mL)
Structure (SMILES): CC(C)(C)c1cc(NC(=O)n2ccc3cc(Oc4ncnc5c4CCNC5)ccc32)n[nH]1
- inhibition in vivo at 10 mg/kg (Mus musculus [1]): 0%

Structure (SMILES): C[C@@H]1NCc2ncnc(Oc3ccc4c(ccn4C(=O)Nc4cccc(C(F)(F)F)c4)c3)c21
- inhibition in vivo at 10 mg/kg (Mus musculus [1]): 41%

- solubility [19]: 84 µM (≈ 38.1 µg/mL)
Structure (SMILES): O=C(Nc1cccc(C(F)(F)F)c1)n1ccc2cc(Oc3ncnc4c3CCNC4)ccc21
- inhibition in vivo at 10 mg/kg (Mus musculus [1]): 87%

Structure (SMILES): C[C@H]1Cc2c(ncnc2Oc2ccc3c(ccn3C(=O)Nc3cccc(C(F)(F)F)c3)c2)CN1
- ED50 (Mus musculus [2]): 3.6 mg/kg
- ED90 (Mus musculus [2]): 8.5 mg/kg
- inhibition in vivo at 10 mg/kg (Mus musculus [1]): 96%

- solubility [19]: 37 µM (≈ 15 µg/mL)
Structure (SMILES): CC(C)c1cc(NC(=O)n2ccc3cc(Oc4ncnc5c4CNC5)ccc32)no1
- inhibition in vivo at 10 mg/kg (Mus musculus [1]): 96%

Structure (SMILES): O=C(Nc1cccc(C(F)(F)F)c1)n1ccc2cc(Oc3ncnc4c3CNC4)ccc21
- ED50 (Mus musculus [2]): 6.9 mg/kg
- ED90 (Mus musculus [2]): 31 mg/kg
- inhibition in vivo at 10 mg/kg (Mus musculus [1]): 68%

- solubility [19]: 232 µM (≈ 97.1 µg/mL)
Structure (SMILES): CC(C)(C)c1cc(NC(=O)n2ccc3cc(Oc4ncnc5c4CNC5)ccc32)on1
- inhibition in vivo at 10 mg/kg (Mus musculus [1]): 58%

Structure (SMILES): C[C@H]1Cc2c(ncnc2Oc2ccc3c(ccn3C(=O)Nc3cc(C(C)(C)C)on3)c2)CN1
- inhibition in vivo at 10 mg/kg (Mus musculus [1]): 96%

- concentration at 16 h [21]: 13 µM
Structure (SMILES): Cc1ccc(Nc2nccc(N(C)c3ccc4c(C)n(C)nc4c3)n2)cc1S(N)(=O)=O [PAZOPANIB]
- inhibition in vivo at 100 mg/kg (Mus musculus [20]): 93%
